Shown are actives, neighbours in structure and some others; about 2.3% of the full set was active somewhere.
Rtt109 HAT inh = inhibitors of Candida albicans Rtt109/Vps75 histone acetyltransferase; Q5AAJ8; purified Rtt109/Vps75, ThioGlo CoA-SH fluorescence, 4 h; inhibition, % at 34.9 µM; 0.16% of 330,000 active; AID 540336;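 active = inhibition of at least 50% in every replicate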
Target sequence (Q5AAJ8 whole entry, looked up): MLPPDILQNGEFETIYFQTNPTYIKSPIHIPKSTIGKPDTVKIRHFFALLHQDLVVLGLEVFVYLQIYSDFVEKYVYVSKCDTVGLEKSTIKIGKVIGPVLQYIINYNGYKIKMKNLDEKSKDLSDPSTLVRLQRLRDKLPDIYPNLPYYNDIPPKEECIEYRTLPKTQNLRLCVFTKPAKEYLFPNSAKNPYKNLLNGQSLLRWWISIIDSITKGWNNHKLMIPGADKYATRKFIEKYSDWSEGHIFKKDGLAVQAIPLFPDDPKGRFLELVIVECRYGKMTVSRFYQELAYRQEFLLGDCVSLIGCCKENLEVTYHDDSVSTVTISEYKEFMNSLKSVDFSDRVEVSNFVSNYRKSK
PAX8 reporter = lowers PAX8-driven luciferase in RMG-I cells | 1.2% of 360,000 active | inhibition, % at 12.6 µM | RMG-I TPO-luciferase reporter, SteadyGlo, 24 h | AID 652154;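 active = mean replicate inhibition at least 60% with every replicate also reaching 60%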;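 also: luciferase light reporting Pax8 driven TPO promoter activity; plate controls were median of neutral control wells for no effect and mitoxantrone controls for full effect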
N-glyco inh = N-linked glycosylation inhibition; D54 ERlucT glycosylation luciferase reporter, 24 h; percent of 100 nM tunicamycin response; reporter increase, % at 12.5 µM; 0.23% of 360,000 active;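 active = mean luciferase reporter signal, scaled so untreated is 0 and the glycosylation-blocking control 100, at or above a set limit in every replicate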;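 also: luciferase carries N-glycosylation sites so blocking glycosylation raises the light; 0% = median of neutral control wells and 100% = median of 100 nM tunicamycin wells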
Arrestin-AP2 inh = blocks beta-arrestin peptide binding to AP2 adaptin | FITC-arrestin peptide / GST-AP2 beads, flow cytometry; AP2 beta2 appendage carries R879A mutation | inhibition, % at 10 µM | 0.31% of 340,000 active;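 active = inhibition above a set limit, near 3 SD of compounds lacking own fluorescence, cut at about 54% in these data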;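 also: plate controls were DMSO wells for no effect and 5 µM unlabelled arrestin peptide for full effect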
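Assay system: GST-AP2 R879A bound to glutathione beads, E. coli-expressed; Medium: PBS with 0.05% Tween 20 and 0.1% BSA; Also added: fluorescein-tagged arrestin peptide at 50 nM final; Timing: 12 min plus 1 h, RT; Measured by: flow cytometry, FL1 (488/535 nm); Evaluation: percent drop in bead-associated FITC signal.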
PfHsp90 yeast 2 = growth inhibition of yeast expressing Plasmodium Hsp90; S. cerevisiae expressing PfHsp90, BacTiter-Glo ATP, 48 h; yeast lacking PDR1 and PDR3 efflux regulators; inhibition, % at 9.4 µM; 0.32% of 310,000 active;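 active = every replicate shows inhibition above about 80%, whatever the replicate mean, limit read from the data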;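 also: 0% = DMSO neutral controls and 100% = 20 µM radicicol positive controls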
Env fusion inh = HIV envelope-mediated fusion inhibition; HeLa-JRFL Env/CEM21 cell fusion, luciferase; inhibition, % at 12.3 µM; 1.1% of 360,000 active;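 active = mean replicate inhibition score of at least 50 and every replicate individually at or above 50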;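 also: 0% = plate neutral controls and 100% = maraviroc near 300 nM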
The depositor's hits bear a star; . = no result given; [ ] = another dose, or the depositor's remark.

SMILES | Rtt109 HAT inh | PAX8 reporter | N-glyco inh | Arrestin-AP2 inh | PfHsp90 yeast 2 | Env fusion inh
CS(=O)(=O)N1[C@@H]2Cn3c(ccc(-c4ccccc4)c3=O)[C@H]1[C@@H](C(=O)NCC1CC1)[C@@H]2CO | . | 9 | . | . | . | .
CCc1sc(C(=O)Nc2nc(-c3ccccn3)cs2)cc1C | -7 | . | -2 | -1 | 107* | .
C[C@@H]1CN([C@H](C)CO)C(=O)c2cc(C#Cc3ccccc3)cnc2O[C@H]1CN(C)C(=O)C1CC1 | . | . | . | . | . | 5[16.7 µM]
CCN(CC)S(=O)(=O)c1ccc(N/N=C/c2ccc(O)cc2O)nc1 | 15 | 72* | -12 | 4 | -19 | 23
COc1ccc(N/N=C/c2c(C(=O)O)ccc3ccccc23)cc1 | -3 | 62* | -11 | -5 | -10 | 9
CC(C)C[C@@H](CN1CCCC1CN1C(=S)NC[C@@H]1Cc1ccc(O)cc1)N1C[C@H](Cc2ccc(O)cc2)N(CCc2ccccc2)C1=S (stereo partly drawn) | -9 | 71* | -5 | 38 | 8 | -12
O=C(CCNC(=O)c1ccccc1Cl)NCCC1=CCCCC1 | 8 | -36 | -1 | 6 | 7 | 58*
COc1ccccc1NC(=O)c1ccc([N+](=O)[O-])o1 | . | 36 | . | 0 | . | 2
C[C@@H]1CN([C@H](C)CO)C(=O)c2cc(NC(=O)c3ccccc3)ccc2O[C@@H](C)CCCCO[C@@H]1CN(C)Cc1ccc(Cl)c(Cl)c1 | . | 51 | . | . | . | 10[16.7 µM]
O=C(C[C@@H]1C[C@@H]2c3cc(NC(=O)Nc4ccccc4F)ccc3O[C@@H]2[C@@H](CO)O1)NCc1ccc(Oc2ccccc2)cc1 | . | -1 | . | . | . | 8[16.7 µM]
C[C@H](CO)N1C[C@H](C)[C@H](CN(C)C(=O)Nc2ccc(F)cc2)OCCCC[C@H](C)Oc2ccc(NC(=O)CCCN(C)C)cc2C1=O | . | 8 | . | . | . | 6[16.7 µM]
COC(=O)Cn1cnc2c(Cl)nc(F)nc21 | -3 | 32 | -5 | -1 | 2 | 89*
Cc1ccccc1CCNC(=O)c1ccc(Cl)c(S(=O)(=O)N2CC(C)OC(C)C2)c1 (stereo not drawn) | 0 | 33 | -3 | 12 | -4 | 59*
COc1ccc(NC(=O)Nc2ccc3c(c2)CC(=O)N([C@H](C)CO)C[C@H](C)[C@H](CN(C)S(=O)(=O)c2ccc(Cl)cc2)O3)cc1 | . | . | . | . | . | -45[16.7 µM]
CCC(=O)Nc1ccc2c(c1)OC[C@H](C)N(C(=O)C1CC1)C[C@H](C)[C@@H](OC)CN(C)C2=O | . | . | . | . | . | -2[16.7 µM]
N#C[C@H]1[C@@H](c2ccc(C#Cc3ccccc3F)cc2)[C@@H](CO)N1C(=O)C1CCCCC1 | . | 82* | . | . | . | -9[16.7 µM]
CC(C)CC#Cc1cnc2c(c1)C(=O)N([C@@H](C)CO)C[C@H](C)[C@H](CN(C)C(=O)c1ccc(F)cc1)O2 | . | . | . | . | . | 35[16.7 µM]
C[C@H](CO)N1C[C@H](C)[C@@H](CN(C)Cc2ccc(Cl)c(Cl)c2)OCCCC[C@H](C)Oc2ccc(NC(=O)Nc3ccccc3)cc2C1=O | . | 87* | . | . | . | 11[16.7 µM]
C[C@H]1CN([C@@H](C)CO)C(=O)Cc2cc(NC(=O)Cc3cn(C)c4ccccc34)ccc2O[C@H]1CN(C)S(=O)(=O)c1ccccc1 | . | -11 | . | . | . | 67*[16.7 µM]
COc1ccc2c3c(n(C)c2c1)[C@H](CO)N(Cc1ccncc1)CC31CN(C(=O)C2CCCC2)C1 | . | 0 | . | . | . | .
CCc1ccccc1NC(=O)CN(C)C(=O)Cn1cnc2ccc(Cl)cc2c1=O | 9 | -1 | -1 | -5 | -16 | .
C[C@H](CO)N1C[C@H](C)[C@H](CN(C)Cc2cccnc2)OCc2ccccc2-c2c(n(C)c3ccccc23)C1=O | . | 9 | . | . | . | 59*[16.7 µM]
O=C1O[C@H](c2ccccc2)[C@H](c2ccccc2)N2[C@H]1[C@@H](C(=O)N1CCCCCCC1)[C@]1(C(=O)Nc3ccc(C#CC4=CCCCC4)cc31)[C@H]2c1ccc(OCCO)cc1 | . | 2 | . | . | . | -16[16.7 µM]
CCOc1cccc(C=NNC(=O)C(=O)Nc2cccc(C(F)(F)F)c2)c1O | . | 70* | . | . | . | 0
CC(C)NC(=O)N(C)C[C@H]1Oc2ccc(NC(=O)CCC(F)(F)F)cc2CC(=O)N([C@H](C)CO)C[C@@H]1C | . | -1 | . | . | . | .
O=C(Nc1ccc(S(=O)(=O)N2CCCC2)cc1)c1ccc(CN2CCOCC2)cc1 | -1 | . | -2 | -10 | 3 | 74*
CCCc1cc(=O)oc2c(CN3CCN(C)CC3)c(O)ccc12 | 3 | -14 | 1 | -12 | 11 | -5
Cc1noc(C)c1S(=O)(=O)Nc1ccc2c(c1)CC(=O)N([C@H](C)CO)C[C@@H](C)[C@H](CN(C)C(=O)Nc1ccc3c(c1)OCO3)O2 | . | 7 | . | . | . | -8[16.7 µM]
